Laboratory results as given in ChEMBL document CHEMBL4325889, “Natural products hybrids: 3,5,4'-Trimethoxystilbene-5,6,7-trimethoxyflavone chimeric analogs as potential cytotoxic agents against diverse human cancer cells” (Eur J Med Chem, 2019).

What was measured:
Format in all cases: functional
[1] = test system: SR; test: Growth inhibition of human SR cells at 10 uM after 48 hrs by SRB assay relative to control; details: read-out: GI
Method in brief: (§1)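 NCI screen against its human cancer cell line panel by the standard NCI protocol, SRB protein stain. Single dose of 10 μM. Percent growth inhibition versus control; values above 100% mean the cell population fell below the starting number. Each value is the mean of duplicates.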

[2] = test system: SK-MEL-2; test: Growth inhibition of human SK-MEL-2 cells at 10 uM after 48 hrs by SRB assay relative to control; details: SK-MEL-2, 48 h, read-out: GI
Method in brief: (§2)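 Screened at the National Cancer Institute by the standard NCI protocol using the sulforhodamine B assay, which measures cellular protein. Single dose of 10 µM. Result is percent growth inhibition; values above 100% mean cell number fell below the initial population. Values are the average of duplicates.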

[3] = test system: UACC-62; test: Growth inhibition of human UACC62 cells at 10 uM after 48 hrs by SRB assay relative to control; details: UACC-62, 48 h, read-out: GI; method in brief: as §1
[4] = test system: LOX IMVI; test: Growth inhibition of human LOXIMVI cells at 10 uM after 48 hrs by SRB assay relative to control; details: read-out: GI; method in brief: as §2
[5] = test system: CAKI-1; test: Growth inhibition of human Caki1 cells at 10 uM after 48 hrs by SRB assay relative to control; details: CAKI-1, 48 h, read-out: GI; method in brief: as §2
[6] = test system: OVCAR-3; test: Growth inhibition of human OVCAR3 cells at 10 uM after 48 hrs by SRB assay relative to control; details: OVCAR-3, 48 h, read-out: GI; method in brief: as §2
[7] = test system: COLO 205; test: Growth inhibition of human COLO205 cells at 10 uM after 48 hrs by SRB assay relative to control; details: COLO 205, 48 h, read-out: GI; method in brief: as §2
[8] = test system: SF-268; test: Growth inhibition of human SF268 cells at 10 uM after 48 hrs by SRB assay relative to control; details: SF-268, 48 h, read-out: GI; method in brief: as §2
[9] = test system: A549; test: Growth inhibition of human A549 cells at 10 uM after 48 hrs by SRB assay relative to control; details: A549, 48 h, read-out: GI; method in brief: as §2
[10] = test system: NCI/ADR-RES; test: Growth inhibition of human NCI/ADR-RES cells at 10 uM after 48 hrs by SRB assay relative to control; details: read-out: GI; method in brief: as §2
[11] = test system: UACC-257; test: Growth inhibition of human UACC257 cells at 10 uM after 48 hrs by SRB assay relative to control; details: UACC-257, 48 h, read-out: GI; method in brief: as §1
[12] = test system: U-251; test: Growth inhibition of human U251 cells at 10 uM after 48 hrs by SRB assay relative to control; details: U-251, 48 h, read-out: GI; method in brief: as §1
[13] = test system: OVCAR-4; test: Growth inhibition of human OVCAR4 cells at 10 uM after 48 hrs by SRB assay relative to control; details: OVCAR-4, 48 h, read-out: GI; method in brief: as §2
[14] = test system: MCF7; test: Growth inhibition of human MCF7 cells at 10 uM after 48 hrs by SRB assay relative to control; details: MCF7, 48 h, read-out: GI; method in brief: as §2
[15] = test system: KM12; test: Growth inhibition of human KM12 cells at 10 uM after 48 hrs by SRB assay relative to control; details: KM12, 48 h, read-out: GI; method in brief: as §2
[16] = test system: Hs-578T; test: Growth inhibition of human Hs 578T cells at 10 uM after 48 hrs by SRB assay relative to control; details: read-out: GI; method in brief: as §2
[17] = test system: HCC 2998; test: Growth inhibition of human HCC2998 cells at 10 uM after 48 hrs by SRB assay relative to control; details: HCC 2998, 48 h, read-out: GI; method in brief: as §2
[18] = test system: HCT-116; test: Growth inhibition of human HCT116 cells at 10 uM after 48 hrs by SRB assay relative to control; details: HCT-116, 48 h, read-out: GI; method in brief: as §2
[19] = test system: UO-31; test: Growth inhibition of human UO31 cells at 10 uM after 48 hrs by SRB assay relative to control; details: UO-31, 48 h, read-out: GI; method in brief: as §1
[20] = test system: NCI-H322M; test: Growth inhibition of human NCI-H322M cells at 10 uM after 48 hrs by SRB assay relative to control; details: read-out: GI; method in brief: as §2
[21] = test system: HOP-92; test: Growth inhibition of human HOP92 cells at 10 uM after 48 hrs by SRB assay relative to control; details: HOP-92, 48 h, read-out: GI; method in brief: as §2

Work on COc1cccc(NC(=O)c2cccc(-c3cc(=O)c4c(OC)c(OC)c(OC)cc4o3)c2)c1 yielded an inhibition of growth at 10 µM [1] of 58.1%, an inhibition of growth at 10 µM [2] of 24.3% and an inhibition of growth at 10 µM [3] of 37.9%. It also gave an inhibition of growth at 10 µM [4] of 50.1%, an inhibition of growth at 10 µM [5] of 25.3% and an inhibition of growth at 10 µM [6] of 33.4%. The inhibition of growth at 10 µM [7] was 31.7%, the inhibition of growth at 10 µM [8] was 36.9% and the inhibition of growth at 10 µM [9] was 37.2%. For the same compound, the inhibition of growth at 10 µM [10] was 35.2%, the inhibition of growth at 10 µM [11] was 7.62% and the inhibition of growth at 10 µM [12] was 37.9%. It also gave an inhibition of growth at 10 µM [13] of 37.4%, an inhibition of growth at 10 µM [14] of 12.3% and an inhibition of growth at 10 µM [15] of 46.3%. The inhibition of growth at 10 µM [16] was 53.8%, the inhibition of growth at 10 µM [17] was 12.2% and the inhibition of growth at 10 µM [18] was 39.3%. The inhibition of growth at 10 µM [19] was 68.4%, the inhibition of growth at 10 µM [20] was 19.9% and the inhibition of growth at 10 µM [21] was 58.1%.
Work on COc1cc2oc(-c3cccc(C(=O)Nc4ccc5c(c4)OCO5)c3)cc(=O)c2c(OC)c1OC yielded an inhibition of growth at 10 µM [1] of 52.4%, an inhibition of growth at 10 µM [2] of -2.38% and an inhibition of growth at 10 µM [3] of 19.1%. For the same compound, the inhibition of growth at 10 µM [4] was 81.5%, the inhibition of growth at 10 µM [5] was 27.9% and the inhibition of growth at 10 µM [6] was 12.7%. The inhibition of growth at 10 µM [7] was 24.4%, the inhibition of growth at 10 µM [8] was 12.5% and the inhibition of growth at 10 µM [9] was 25.5%. The inhibition of growth at 10 µM [10] was 35.1%, the inhibition of growth at 10 µM [11] was 5.96% and the inhibition of growth at 10 µM [12] was 9.36%. The inhibition of growth at 10 µM [13] was 3.72%, the inhibition of growth at 10 µM [14] was 17.9% and the inhibition of growth at 10 µM [15] was 32.7%. For the same compound, the inhibition of growth at 10 µM [16] was 14%, the inhibition of growth at 10 µM [17] was 2.03% and the inhibition of growth at 10 µM [18] was 27.3%. The inhibition of growth at 10 µM [19] was 41%, the inhibition of growth at 10 µM [20] was 22.6% and the inhibition of growth at 10 µM [21] was 21.9%.
COc1cccc(C(=O)Nc2cccc(-c3cc(=O)c4c(O)c(OC)c(OC)cc4o3)c2)c1 showed an inhibition of growth at 10 µM [1] of 54.8%, an inhibition of growth at 10 µM [2] of 21.6% and an inhibition of growth at 10 µM [3] of 39.1%. For the same compound, the inhibition of growth at 10 µM [4] was 57.6%, the inhibition of growth at 10 µM [5] was 23.8% and the inhibition of growth at 10 µM [6] was 34.1%. It also gave an inhibition of growth at 10 µM [7] of 5.46%, an inhibition of growth at 10 µM [8] of 29.8% and an inhibition of growth at 10 µM [9] of 35.4%. For the same compound, the inhibition of growth at 10 µM [10] was 43.7%, the inhibition of growth at 10 µM [11] was 25.9% and the inhibition of growth at 10 µM [12] was 28.4%. For the same compound, the inhibition of growth at 10 µM [13] was 33.4%, the inhibition of growth at 10 µM [14] was 34.9% and the inhibition of growth at 10 µM [15] was 43.7%. For the same compound, the inhibition of growth at 10 µM [16] was 34.1%, the inhibition of growth at 10 µM [17] was 11.8% and the inhibition of growth at 10 µM [18] was 44.5%. For the same compound, the inhibition of growth at 10 µM [19] was 52.9%, the inhibition of growth at 10 µM [20] was 30.9% and the inhibition of growth at 10 µM [21] was 31.2%.
COc1ccc(C(=O)Nc2cccc(-c3cc(=O)c4c(OC)c(OC)c(OC)cc4o3)c2)cc1 gave an inhibition of growth at 10 µM [1] of 71.4%, an inhibition of growth at 10 µM [2] of 38.7% and an inhibition of growth at 10 µM [3] of 44.6%. It also gave an inhibition of growth at 10 µM [4] of 58.1%, an inhibition of growth at 10 µM [5] of 42.6% and an inhibition of growth at 10 µM [6] of 33.2%. It also gave an inhibition of growth at 10 µM [7] of 26.9%, an inhibition of growth at 10 µM [8] of 41.6% and an inhibition of growth at 10 µM [9] of 35.3%. The inhibition of growth at 10 µM [10] was 39.8%, the inhibition of growth at 10 µM [11] was -4.69% and the inhibition of growth at 10 µM [12] was 27.7%. It also gave an inhibition of growth at 10 µM [13] of 38%, an inhibition of growth at 10 µM [14] of 33.5% and an inhibition of growth at 10 µM [15] of 53.7%. It also gave an inhibition of growth at 10 µM [16] of 57.1%, an inhibition of growth at 10 µM [17] of 29.7% and an inhibition of growth at 10 µM [18] of 52.2%. The inhibition of growth at 10 µM [19] was 73.5%, the inhibition of growth at 10 µM [20] was 44.9% and the inhibition of growth at 10 µM [21] was 93.3%.
